Sampled rows, rich in hits. Any-hit rate of the full collection: about 3.8%.
NPY1 pot ag: NPY-Y1 receptor potentiators or agonists, primary screen, cell-based. Neuropeptide Y receptor type 1 (Homo sapiens), P25929. NPY-Y1 expressing cells, potentiator/agonist activation. activation, % at 3.6 µM. 0.37% of 220,000 active; in the data active = activation above about 33%, passing the limit was not always enough;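 also: cells stimulated with NPY at EC10 then isoproterenol at EC100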
Target sequence (P25929 whole entry, looked up): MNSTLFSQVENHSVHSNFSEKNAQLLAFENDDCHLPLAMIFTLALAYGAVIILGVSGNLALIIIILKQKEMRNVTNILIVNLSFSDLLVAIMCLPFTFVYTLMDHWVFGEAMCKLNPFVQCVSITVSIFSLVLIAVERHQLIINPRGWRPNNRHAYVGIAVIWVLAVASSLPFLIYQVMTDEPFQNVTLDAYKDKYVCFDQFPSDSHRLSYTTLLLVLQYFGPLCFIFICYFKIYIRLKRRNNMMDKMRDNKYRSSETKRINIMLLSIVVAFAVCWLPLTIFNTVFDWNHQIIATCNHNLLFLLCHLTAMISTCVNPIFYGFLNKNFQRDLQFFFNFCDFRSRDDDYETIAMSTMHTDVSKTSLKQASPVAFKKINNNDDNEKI
NPY2 pot ag: NPY-Y2 potentiators or agonists, primary screen, cell-based; Neuropeptide Y receptor type 2 (Homo sapiens), P49146; cells expressing NPY-Y2, potentiator/agonist read-out; activation, % at 3.6 µM; 0.45% of 220,000 active; AID 1359, 2008; in the data active = activation above about 27%;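 also: cells stimulated with NPY near EC25 plus isoproterenol at EC100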
NPY-Y2 antag: NPY-Y2 receptor antagonists, primary screen, cell-based; Neuropeptide Y receptor type 2 (Homo sapiens), P49146; NPY-Y2 expressing cells, antagonist mode; inhibition, % at 2.7 µM; 0.99% of 140,000 active; in the data active = inhibition above about 17%
INS promoter inh: inhibitors of insulin promoter-driven GFP, primary screen, imaging, TRM-6 cells, eGFP reporter, cell count. reporter expression induced with tamoxifen. inhibition, % at 2 µM. 0.9% of 130,000 active. AID 1273, 2008;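 active = inhibition above the mean plus 3 SD, with well images judged a real hit on visual review, cut at about 60% in these data, passing the limit was not always enough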
RAM inhibit: inhibitors of the yeast RAM network, primary screen, dse1pr::URA3 reporter, 5-FOA selection; S. cerevisiae dse1pr::URA3 reporter, 5-FOA growth OD615, 2 d; analog-sensitive cbk1-as2 kinase mutant strain; inhibition, % at 50 µM; 1.8% of 190,000 active;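 active = inhibition above a set limit, 3 SD over mean compound inhibition, cut at about 8.4% in these data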;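 also: inhibition rescues growth on 5-FOA so higher OD means more RAM inhibition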
NPY-Y1 antag: NPY-Y1 receptor antagonists, primary screen, cell-based; Neuropeptide Y receptor type 1 (Homo sapiens), P25929; inhibition, % at 3.6 µM; 1% of 200,000 active; HEK293-CNG Y1 cells, membrane potential fluorescence; NPY at EC95, then isoproterenol;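 active = inhibition above the campaign mean inhibition of all tested compounds plus 3 SD, cut at about 20% in these data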
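Assay system: HEK293 cells with Y1 receptor plus CNG channel | Probe or stimulus: NPY (25 nM), isoproterenol (1 µM), Ro 20-1724 (25 µM) | Timing: Compound incubation 1 h at room temperature, readout 45 min post-stimulation | Measured by: Membrane-potential fluorescent dye readout | Benchmarks: High control isoproterenol alone, low control NPY with isoproterenol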
Of the large screens only hits and unclear results are named; the others gave an inactive call.

COC(=O)[C@@]1(Cc2ccc(F)cc2)[C@H]2c3cc(C(=O)N(C)C)n(CCc4ccccn4)c3C[C@H]2CN1C(=O)c1ccccc1	none
C[C@@H](C(=O)NCc1ccccc1)[C@H]1C[C@]1(C)[C@H](NC(=O)OCc1ccccc1)c1ccccc1	RAM inhibit 9.5
COc1ccc2c(C=O)cn(C)c2c1	none (no result: NPY-Y2 antag, INS promoter inh)
CCN(CC(O)Cn1c2ccccc2c2ccccc21)S(=O)(=O)c1ccc(F)cc1 (centres undefined)	RAM inhibit 11
CC(C)OCCCNC(=O)C(=O)N/N=C/c1ccc(OCc2ccccc2)cc1	none (no result: NPY-Y2 antag, INS promoter inh, RAM inhibit, NPY-Y1 antag)
COC(=O)[C@@]1(Cc2ccc(F)cc2)[C@H]2c3cc(C(=O)N(C)C)n(Cc4ccc(OC)c(OC)c4)c3C[C@H]2CN1C(=O)c1ccccc1	none
COC(=O)c1cc2occc2n1Cc1nc(-c2cccc(Cl)c2)oc1C	RAM inhibit 11
COC(=O)c1ccccc1NC(=S)N(Cc1ccc2c(c1)OCO2)Cc1cc2cc(OC)ccc2[nH]c1=O	RAM inhibit 8.5 (no result: INS promoter inh)
CC(CNCc1ccc2c(c1)OCO2)NCc1ccc2c(c1)OCO2 (centres undefined)	NPY-Y2 antag 19, NPY-Y1 antag 24 (no result: INS promoter inh)
COc1cc(/C=C/C(=O)OCC(=O)NC2CCS(=O)(=O)C2)ccc1O (centres undefined)	INS promoter inh inconclusive
O=C(c1ccc(-n2cccc2)cc1)N1CCCCC1	none (no result: NPY-Y2 antag, INS promoter inh)
Cc1ccc(S(=O)(=O)/N=C(/Nc2nc(C)cc(C)n2)N2CCOCC2)cc1	NPY-Y1 antag 25.2 (no result: RAM inhibit)
CC1=C(C(=O)OCc2ccccc2)C(c2cccc([N+](=O)[O-])c2)NC(=O)N1CCCCCC(=O)O (centres undefined)	RAM inhibit 11
CC(C)c1ccc(NC(=O)C2CC(=O)Nc3nc4ccccc4n32)cc1 (centres undefined)	none (no result: NPY-Y2 antag, INS promoter inh, RAM inhibit, NPY-Y1 antag)
CC(=O)Nc1ccc(C(=O)NNC(=O)Cc2ccccc2)cc1	none (no result: NPY-Y2 antag)
CC(/C=C/c1ccccc1)=N\Nc1ccccc1[N+](=O)[O-]	none (no result: NPY-Y2 antag, INS promoter inh)
Cc1ccc(NC(=O)CC(O)(C(F)(F)F)C(F)(F)F)cc1	INS promoter inh 77
COC(=O)c1cc(-c2ccc(Cl)cc2)n[nH]1	none (no result: NPY-Y2 antag, INS promoter inh)
CCSc1cc(N2CCOCC2)nc(-c2ccc(Cl)cc2)n1	RAM inhibit 10.9
COC(=O)CSc1nc(C)cc(C(F)(F)F)c1C#N	none
O=C(O)c1cc(-c2cccs2)nc2cc3c(cc12)OCCO3	INS promoter inh 86
Cc1n[nH]c(C)c1CCNCc1ccc(OCC(O)CN2CCCCC2)cc1 (centres undefined)	none (no result: NPY-Y2 antag)
CCOC(=O)c1ccc(Nc2nnc(C)c3ccccc23)cc1	none (no result: NPY-Y2 antag, INS promoter inh, RAM inhibit, NPY-Y1 antag)
Cc1sc2ncnc(SCC(=O)NC3CC3)c2c1C	INS promoter inh 100
Cn1c(=O)n(C)c2cc(S(=O)(=O)Nc3cc(Cl)ccc3O)ccc21	none (no result: NPY-Y2 antag, INS promoter inh)
COc1ccc(CNC(=O)C2CC(c3cccc(OC)c3)=NO2)cc1 (centres undefined)	INS promoter inh 73
COc1ccc(CNC(=O)C(c2cccs2)N(Cc2ccco2)C(=O)Cc2cccs2)cc1 (centres undefined)	RAM inhibit 11
CN(C)S(=O)(=O)c1ccc(NCC2COc3ccccc3O2)c([N+](=O)[O-])c1 (centres undefined)	none
Cc1nn(-c2ccccc2)c(N)c1N=Nc1ccc(Cl)cc1	RAM inhibit 10 (no result: INS promoter inh)
CCOC(=O)C1CCN(c2ncnc3c2oc2ccc(Cl)cc23)CC1	NPY-Y2 antag 19
Cc1ccc(S(=O)(=O)CCSc2nc(C)cc(C(F)(F)F)c2C#N)cc1	RAM inhibit 10
Fc1cccc(CO/N=C/c2c(-c3ccccc3)nc3ccc(Cl)cn23)c1	RAM inhibit 9.1 (no result: INS promoter inh)
COc1ccccc1CC(=O)Nc1cccc(C(=O)Nc2nccs2)c1	none (no result: NPY-Y2 antag, INS promoter inh, RAM inhibit, NPY-Y1 antag)
Cc1cccc(C)c1Nc1c(-c2ccsc2)nc2ncccn12	NPY1 pot ag 46, NPY2 pot ag 59
CCOP(=O)(c1ccccc1)c1nc(-c2ccccc2C)oc1NCc1ccccc1 (centres undefined)	none (no result: NPY-Y2 antag, INS promoter inh, RAM inhibit, NPY-Y1 antag)
CCOc1ccc(-n2c(SCC(=O)c3c(N)n(C)c(=O)n(C)c3=O)nnc2-c2cccnc2)cc1	RAM inhibit 9.1
COc1ccc(CSCC(=O)N/N=C/c2ccccc2O)cc1	INS promoter inh 75 (no result: NPY-Y2 antag)
O=C(CCC(=O)c1cccs1)NCc1cccnc1	none (no result: NPY-Y2 antag, INS promoter inh)
CCN(CC)S(=O)(=O)c1ccc(N2CCCC2)c(NS(=O)(=O)c2ccc(F)cc2)c1	RAM inhibit 9.8
COCCn1c(SCC(=O)NCc2ccco2)nnc1C(C)C	none
CCCCOCCCNC(=O)c1ccc(NC(C)=O)cc1	RAM inhibit 9.3
Cc1nn(-c2ccccc2)c2c1C(c1ccc([N+](=O)[O-])cc1)N1C(=N2)C(=O)Nc2ccccc21 (centres undefined)	none (no result: INS promoter inh)
CNC(=S)N(Cc1ccc(OC)cc1)Cc1cc2cc(C)ccc2[nH]c1=O	RAM inhibit 8.5 (no result: NPY-Y2 antag, INS promoter inh)
Cc1ccccc1/C=C/c1nc2ccccc2c(=O)n1Cc1ccccc1	none
CC(C)C[C@H](NC(=O)c1nc[nH]c1C(=O)NCCCCCNC(=O)OC(C)(C)C)C(=O)OCc1ccccc1	NPY1 pot ag 38.8, NPY2 pot ag 36.0, RAM inhibit 10.2 (no result: NPY-Y2 antag, INS promoter inh)
O=C(CN1CCC(n2nnc3cc(C(F)(F)F)ccc32)CC1)NNC(=O)c1ccco1	none (no result: NPY-Y2 antag, INS promoter inh)
COc1cc(NC(=O)CN(c2ccc(C)cc2)S(=O)(=O)c2c(C)nn(C)c2C)cc(OC)c1	none (no result: INS promoter inh)
CCN(CC)S(=O)(=O)c1ccc(OC)c(NC(=O)CSc2ccccc2)c1	none
N#Cc1nc(COc2ccccc2Cl)oc1N1CCCCCC1	none (no result: INS promoter inh)
O=C(N/C=C/n1cnc2cc(C(F)(F)F)ccc21)c1ccccc1F	none (no result: NPY-Y2 antag, INS promoter inh)
Cc1cccc(C)c1NC(=O)C1(N(Cc2ccco2)C(=O)c2ccccn2)CCCC1	none
CCCC1=C(C(=O)OCC)C(c2cccs2)n2ncnc2N1 (centres undefined)	none (no result: NPY-Y2 antag, INS promoter inh, RAM inhibit, NPY-Y1 antag)
CCOc1cc(C2C(C(=O)c3ccco3)=C(O)C(=O)N2CCc2ccccc2)ccc1O (centres undefined)	NPY-Y2 antag 35.8, NPY-Y1 antag 39.2 (no result: INS promoter inh)
COc1ccccc1NC(=O)Cn1cnc2sc(C)c(S(=O)(=O)N3CCCCC3)c2c1=O	RAM inhibit 8.9
O=C(CCc1ccc(S(=O)(=O)NC2CCCCC2)cc1)N(Cc1ccccc1)Cc1ccccc1	RAM inhibit 11
CCCCCN1N=C(C)CC1=O	INS promoter inh 67 (no result: NPY-Y2 antag)
Cc1cccc(-n2c(SCC(N)=O)nc3c(c2=O)C2(CCCC2)Cc2ccccc2-3)c1	NPY1 pot ag 48, NPY2 pot ag 39
COc1ccc(-c2cc(N)n(S(=O)(=O)c3c(F)c(F)c(F)c(F)c3F)n2)cc1OC	NPY-Y2 antag 99, NPY-Y1 antag 87
CCn1cc(CNCc2c(C(=O)N3CCCCC3)nc3c(C)cccn23)cn1	NPY-Y1 antag 21 (no result: NPY-Y2 antag, INS promoter inh)
